Results reported in ChEMBL document CHEMBL3351398, “Discovery of a Potent and Selective DGAT1 Inhibitor with a Piperidinyl-oxy-cyclohexanecarboxylic Acid Moiety” (ACS Med Chem Lett, 2014).
The source made the active and inactive calls. The rule behind the calls is not given here.

Legend:
[1] = tested on: Homo sapiens; experiment: Reduction in fasting triglyceride levels in familial chylomicronemia syndrome patient at 20 mg dosed daily; type: functional
[2] = tested on: Mus musculus; experiment: Reduction in food intake in wild type mouse at 10 mg/kg, po dosed daily for 6 days measured starting from day 3; type: functional, organism-based; set-up: dose 10 mg/kg
Method in brief: (§1)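 Wild-type and DGAT1 knockout mice were dosed daily at 10 mpk for six days. Cumulative body weight gain and food intake were compared with vehicle-treated groups of the same genotype.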

[3] = tested on: Mus musculus; experiment: Reduction in cumulative body weight gain in DGAT1 knockout mouse at 10 mg/kg, po dosed daily for 6 days; type: functional, organism-based; set-up: dose 10 mg/kg
Method in brief: (§2)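 Wild-type and DGAT1 knockout mice were dosed daily at 10 mpk for six days. Cumulative body weight gain and food intake were compared with vehicle-treated groups.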

[4] = organism: Homo sapiens; experiment: Selectivity index, ratio of Ki for human A2A receptor to KI IC50 for human DGAT1
[5] = target: T1, Sterol O-acyltransferase 1 (Homo sapiens) (UniProt P35610); experiment: Inhibition of human ACAT1 at 10 uM
T1 sequence (whole entry): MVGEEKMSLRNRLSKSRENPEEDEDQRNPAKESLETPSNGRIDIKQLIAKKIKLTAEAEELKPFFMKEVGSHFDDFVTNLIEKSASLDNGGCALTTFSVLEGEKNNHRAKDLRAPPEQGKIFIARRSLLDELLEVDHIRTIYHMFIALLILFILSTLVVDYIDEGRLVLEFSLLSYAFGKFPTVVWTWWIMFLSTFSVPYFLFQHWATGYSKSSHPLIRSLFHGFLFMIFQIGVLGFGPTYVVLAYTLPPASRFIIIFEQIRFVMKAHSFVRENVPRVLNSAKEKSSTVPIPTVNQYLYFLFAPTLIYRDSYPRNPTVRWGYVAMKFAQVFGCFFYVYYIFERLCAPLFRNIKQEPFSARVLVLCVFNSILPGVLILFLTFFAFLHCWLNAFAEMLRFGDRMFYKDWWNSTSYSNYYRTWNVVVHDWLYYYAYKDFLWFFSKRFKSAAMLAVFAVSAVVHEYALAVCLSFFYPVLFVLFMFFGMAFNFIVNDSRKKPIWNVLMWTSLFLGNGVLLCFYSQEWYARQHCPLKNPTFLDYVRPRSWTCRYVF
Method in brief: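 Human ACAT1 inhibition was tested at a single concentration of 10 μM. The value is reported as percent inhibition.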

[6] = tested on: Mus musculus; experiment: Reduction in cumulative body weight gain in wild type mouse at 10 mg/kg, po dosed daily for 6 days measured starting from day 3; type: functional, organism-based; set-up: dose 10 mg/kg; method in brief: as §2
[7] = tested on: Mus musculus; experiment: Reduction in food intake in DGAT1 knockout mouse at 10 mg/kg, po dosed daily for 6 days; type: functional, organism-based; set-up: dose 10 mg/kg; method in brief: as §1
[8] = target: Voltage-gated inwardly rectifying potassium channel KCNH2 (Homo sapiens, UniProt Q12809); experiment: Displacement of radiolabeled MK499 from human ERG
Method in brief: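 hERG off-target activity was measured in a competitive binding assay against radiolabeled MK-499. The value is reported as Ki.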

[9] = target: Adenosine receptor A2a (Homo sapiens, UniProt P29274); experiment: Binding affinity to human A2A receptor
Method in brief: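 Recombinant human A2A receptor was tested in an in-house radioligand competition binding assay. The value is reported as Ki.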

[10] = target: T2, Sterol O-acyltransferase 1 (Homo sapiens, UniProt P35610); experiment: Inhibition of human ACAT1
T2 sequence (P35610 whole entry): T1 sequence (whole entry)

[11] = target: T3, Diacylglycerol O-acyltransferase 1 (Mus musculus, UniProt Q9Z2A7); experiment: Inhibition of mouse DGAT1
T3 sequence (Q9Z2A7 whole entry): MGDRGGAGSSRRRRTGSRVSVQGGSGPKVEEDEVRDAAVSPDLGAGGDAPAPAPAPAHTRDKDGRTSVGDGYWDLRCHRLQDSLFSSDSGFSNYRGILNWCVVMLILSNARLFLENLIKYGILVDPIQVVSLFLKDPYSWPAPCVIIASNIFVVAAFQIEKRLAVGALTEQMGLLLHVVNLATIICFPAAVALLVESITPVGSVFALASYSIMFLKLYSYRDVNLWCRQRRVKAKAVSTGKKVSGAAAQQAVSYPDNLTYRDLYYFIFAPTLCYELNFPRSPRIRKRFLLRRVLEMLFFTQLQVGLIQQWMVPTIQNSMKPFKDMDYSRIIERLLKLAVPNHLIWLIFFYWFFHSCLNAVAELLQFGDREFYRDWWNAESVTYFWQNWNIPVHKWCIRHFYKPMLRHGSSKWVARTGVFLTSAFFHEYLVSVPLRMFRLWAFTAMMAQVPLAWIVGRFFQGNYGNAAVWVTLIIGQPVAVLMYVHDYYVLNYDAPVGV

[12] = tested on: Mus musculus; experiment: Inhibition of plasma triglyceride accumulation in mouse at 10 mg/kg, po dosed 2 hrs before lipid challenge and measured at 18 hrs by lipid tolerance test; type: functional
Method in brief: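 Mouse lipid tolerance test measuring plasma triglyceride excursion. Dosing was 10 mpk oral, with triglyceride reduction read at 18 h.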

[13] = target: T4, Diacylglycerol O-acyltransferase 1 (Homo sapiens, UniProt O75907); experiment: Inhibition of human DGAT1
T4 sequence (O75907 whole entry): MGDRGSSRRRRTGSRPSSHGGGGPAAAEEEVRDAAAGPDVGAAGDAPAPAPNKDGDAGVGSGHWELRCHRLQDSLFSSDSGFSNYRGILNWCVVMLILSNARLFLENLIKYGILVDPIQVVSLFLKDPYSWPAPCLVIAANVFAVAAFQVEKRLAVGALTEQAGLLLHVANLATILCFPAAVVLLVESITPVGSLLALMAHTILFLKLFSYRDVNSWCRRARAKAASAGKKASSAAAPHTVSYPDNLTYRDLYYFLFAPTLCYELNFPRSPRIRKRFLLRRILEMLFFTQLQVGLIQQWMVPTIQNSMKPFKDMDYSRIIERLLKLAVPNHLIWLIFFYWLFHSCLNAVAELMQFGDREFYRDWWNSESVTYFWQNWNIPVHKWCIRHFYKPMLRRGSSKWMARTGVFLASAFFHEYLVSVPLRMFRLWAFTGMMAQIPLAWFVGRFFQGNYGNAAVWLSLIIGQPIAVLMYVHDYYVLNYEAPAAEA

[14] = tested on: Rattus norvegicus; experiment: Inhibition of plasma triglyceride accumulation in Sprague-Dawley rat at 10 mg/kg, po dosed 2 hrs before lipid challenge and measured at 18 hrs by lipid tolerance test; type: functional
[15] = Solubility in PBS buffer at pH 7; type: physicochemical
Method in brief: (§3)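 High-throughput solubility test in PBS buffer at pH 2 and at pH 7. Free form and salt forms (TFA, formate, ammonium) were tested separately.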

[16] = Solubility in PBS buffer at pH 2; type: physicochemical; method in brief: as §3

Voltage-gated inwardly rectifying potassium channel KCNH2, sequence (Q12809 whole entry): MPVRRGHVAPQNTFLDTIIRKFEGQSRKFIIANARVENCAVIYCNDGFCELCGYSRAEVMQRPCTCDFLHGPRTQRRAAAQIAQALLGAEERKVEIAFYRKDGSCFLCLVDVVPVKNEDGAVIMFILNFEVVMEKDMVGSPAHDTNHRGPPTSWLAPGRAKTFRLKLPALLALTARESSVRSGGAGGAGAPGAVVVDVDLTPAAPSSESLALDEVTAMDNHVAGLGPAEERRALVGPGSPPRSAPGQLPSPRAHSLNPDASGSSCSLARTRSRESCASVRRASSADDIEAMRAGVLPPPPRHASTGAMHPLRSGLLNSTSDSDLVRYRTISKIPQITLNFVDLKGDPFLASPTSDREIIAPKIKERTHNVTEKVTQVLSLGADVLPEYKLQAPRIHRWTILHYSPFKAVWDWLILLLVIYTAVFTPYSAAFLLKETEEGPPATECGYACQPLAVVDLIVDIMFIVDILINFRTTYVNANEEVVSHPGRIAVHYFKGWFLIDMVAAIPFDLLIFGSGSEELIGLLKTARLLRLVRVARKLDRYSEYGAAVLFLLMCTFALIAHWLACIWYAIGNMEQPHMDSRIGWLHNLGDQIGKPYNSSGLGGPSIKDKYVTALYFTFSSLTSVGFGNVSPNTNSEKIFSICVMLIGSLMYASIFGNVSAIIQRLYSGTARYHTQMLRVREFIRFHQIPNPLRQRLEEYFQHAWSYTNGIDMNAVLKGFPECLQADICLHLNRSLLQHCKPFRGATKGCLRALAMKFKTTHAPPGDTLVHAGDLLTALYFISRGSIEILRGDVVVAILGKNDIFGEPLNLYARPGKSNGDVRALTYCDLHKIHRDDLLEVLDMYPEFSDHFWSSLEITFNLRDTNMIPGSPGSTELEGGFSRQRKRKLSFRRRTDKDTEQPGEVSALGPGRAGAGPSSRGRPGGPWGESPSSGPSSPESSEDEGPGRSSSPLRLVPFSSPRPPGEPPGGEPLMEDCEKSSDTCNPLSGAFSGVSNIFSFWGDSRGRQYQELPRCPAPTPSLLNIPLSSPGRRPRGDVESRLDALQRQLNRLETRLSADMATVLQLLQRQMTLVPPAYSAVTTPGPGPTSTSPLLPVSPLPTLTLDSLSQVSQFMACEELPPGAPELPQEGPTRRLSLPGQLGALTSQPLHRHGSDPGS
Adenosine receptor A2a, sequence (P29274 whole entry): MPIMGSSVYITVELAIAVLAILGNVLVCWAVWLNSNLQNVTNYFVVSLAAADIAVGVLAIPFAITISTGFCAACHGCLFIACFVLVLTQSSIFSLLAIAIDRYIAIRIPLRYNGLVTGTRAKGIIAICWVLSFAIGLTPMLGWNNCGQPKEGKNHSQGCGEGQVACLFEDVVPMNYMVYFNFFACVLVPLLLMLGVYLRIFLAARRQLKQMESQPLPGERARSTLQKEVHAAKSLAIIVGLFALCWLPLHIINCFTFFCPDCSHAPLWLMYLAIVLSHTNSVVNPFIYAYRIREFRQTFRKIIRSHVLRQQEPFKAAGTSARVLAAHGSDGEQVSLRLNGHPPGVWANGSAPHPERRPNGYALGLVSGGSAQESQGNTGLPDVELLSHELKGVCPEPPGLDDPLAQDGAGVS

Q: For `O=C(O)C[C@H]1CC[C@H](c2ccc(-c3ccc(Nc4ccc(C(F)(F)F)nc4)cn3)cc2)CC1` [PRADIGASTAT], which “inhibition (INH)” value [1] is on record?
A: The value was 40%.

Q: Which Activity [2] does the source give for `O=C(O)[C@H]1CC[C@H](OC2CCN(c3ccc(-c4nc5cc(C(F)(F)F)ccc5[nH]4)cn3)CC2)CC1` here?
A: Its Activity is “Active”.

Q: What about the Activity [3] of the same compound?
A: The Activity was “inactive”.

Q: What about the Selectivity ratio [4] of the same compound?
A: Its Selectivity ratio is greater than 1000.

Q: And the inhibition [5]?
A: The inhibition was 23%.

Q: What about the Activity [6] of the same compound?
A: The Activity was “Active”.

Q: What about the Activity [7] of the same compound?
A: Its Activity is “inactive”.

Q: Which results are given for `O=C(O)[C@H]1CC[C@H](OC2CCN(c3ccc(-c4nc5cc(F)ccc5[nH]4)cn3)CC2)CC1`?
A: Ki [8]: > 60 µM; Ki [9]: 9.7 µM; IC50 [10]: > 10 µM; IC50 [11]: 0.11 µM; inhibition [5]: 5%

Q: Which Ki [8] does the source give for `O=C(O)[C@H]1CC[C@H](OC2CCN(c3ccc(-c4nc5cc(Cl)ccc5[nH]4)cn3)CC2)CC1` here?
A: The Ki was 4 µM.

Q: And the Ki [9]?
A: The Ki was 3.5 µM.

Q: And the Selectivity ratio [4]?
A: The Selectivity ratio was greater than 1000.

Q: What about the IC50 [10] of the same compound?
A: Its IC50 is greater than 10 µM.

Q: What about the IC50 [11] of the same compound?
A: Its IC50 is 0.029 µM.

Q: What about the inhibition [5] of the same compound?
A: The inhibition was 4%.

Q: And the inhibition in vivo at 10 mg/kg [12]?
A: The inhibition in vivo at 10 mg/kg was 75%.

Q: What about the IC50 [13] of the same compound?
A: Its IC50 is 0.0029 µM.

Q: For `O=C(O)[C@H]1CC[C@@H](OC2CCN(c3ccc(-c4nc5cc(C(F)(F)F)ccc5[nH]4)cn3)CC2)CC1`, which Ki [8] is on record?
A: Its Ki is 7 µM.

Q: And the Ki [9]?
A: Its Ki is 8 µM.

Q: And the Selectivity ratio [4]?
A: Its Selectivity ratio is greater than 1000.

Q: What about the IC50 [10] of the same compound?
A: The IC50 was greater than 10 µM.

Q: And the IC50 [11]?
A: Its IC50 is 0.008 µM.

Q: And the inhibition [5]?
A: The inhibition was 22%.

Q: And the inhibition in vivo at 10 mg/kg [12]?
A: Its inhibition in vivo at 10 mg/kg is 75%.

Q: What about the IC50 [13] of the same compound?
A: The IC50 was 0.0025 µM.

Q: Which inhibition in vivo at 10 mg/kg [14] does the source give for `CC1(C)Oc2ncnc(N)c2N=C1c1ccc([C@H]2CC[C@H](CC(=O)O)CC2)cc1` here?
A: The inhibition in vivo at 10 mg/kg was 100%.

Q: With `O=C(O)[C@H]1CC[C@@H](OC2CCN(c3ccc(-c4nc5cc(Cl)ccc5[nH]4)cn3)CC2)CC1` as the compound, how does the Ki [8] read?
A: The Ki was 15 µM.

Q: What about the IC50 [10] of the same compound?
A: The IC50 was greater than 10 µM.

Q: What about the IC50 [11] of the same compound?
A: The IC50 was 0.011 µM.

Q: And the inhibition [5]?
A: The inhibition was 13%.

Q: And the inhibition in vivo at 10 mg/kg [12]?
A: The inhibition in vivo at 10 mg/kg was 52%.

Q: And the IC50 [13]?
A: The IC50 was 0.0022 µM.

Q: Which solubility [15] does the source give for `O=C(O)C(F)(F)F.O=C(O)[C@H]1CC[C@H](OC2CCN(c3ccc(-c4nc5cc(C(F)(F)F)ccc5[nH]4)cn3)CC2)CC1` here?
A: Its solubility is 151 µM.

Q: And the solubility [16]?
A: The solubility was 130 µM.

Q: Which results are given for `O=C(O)[C@H]1CC[C@@H](OC2CCN(c3ccc(-c4nc5cc(F)ccc5[nH]4)cn3)CC2)CC1`?
A: Ki [8]: 11 µM; Ki [9]: > 10 µM; Selectivity ratio [4]: > 1000; IC50 [10]: > 10 µM; IC50 [11]: 0.026 µM; inhibition [5]: -2%; inhibition in vivo at 10 mg/kg [12]: 55%; IC50 [13]: 0.0058 µM
